The list is not random: actives were taken first. Their share in the collection is about 2.5%.
SENP7 inh = SENP7 protease inhibitors, primary screen, biochemical, luminescence, uHTS. 330,000 compounds, 1.5% hits. inhibition, % at 5 µM. Sentrin-specific protease 7 (Homo sapiens), Q9BQF6. recombinant SENP7, Z-RLRGG-aminoluciferin luminescence, 40 min;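 active = inhibition above about 50% at the single test dose, limit read from the data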;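 also: plate controls were DMSO with enzyme for no effect and no enzyme buffer wells for full effect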
Target sequence (Q9BQF6 706-1050 limits assumed): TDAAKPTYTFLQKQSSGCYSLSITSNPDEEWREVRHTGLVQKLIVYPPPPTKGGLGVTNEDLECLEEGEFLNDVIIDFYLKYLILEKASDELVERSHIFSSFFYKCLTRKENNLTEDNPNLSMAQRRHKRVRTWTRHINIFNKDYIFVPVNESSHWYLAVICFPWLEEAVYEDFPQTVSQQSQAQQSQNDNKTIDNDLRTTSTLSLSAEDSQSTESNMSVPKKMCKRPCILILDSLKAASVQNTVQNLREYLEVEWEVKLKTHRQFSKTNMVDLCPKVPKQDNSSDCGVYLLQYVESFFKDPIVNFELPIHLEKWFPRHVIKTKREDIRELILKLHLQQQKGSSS
SENP8 block-1 = SENP8 protease inhibitors, primary screen, biochemical, luminescence. purified SENP8, Z-RLRGG-aminoluciferin cleavage. inhibition, % at 10 µM. 330,000 compounds, 1.2% hits; in the data active = inhibition above about 50%
Target sequence (Q96LD8 whole entry, looked up): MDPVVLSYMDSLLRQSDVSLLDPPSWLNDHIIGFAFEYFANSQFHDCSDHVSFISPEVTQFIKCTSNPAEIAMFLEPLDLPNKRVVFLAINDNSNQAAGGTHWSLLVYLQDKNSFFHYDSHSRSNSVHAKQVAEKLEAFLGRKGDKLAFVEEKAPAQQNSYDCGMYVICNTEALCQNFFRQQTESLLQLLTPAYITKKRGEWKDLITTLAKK
SENP6 inh = SENP6 protease inhibitors, primary screen, biochemical, luminescence, uHTS. Recombinant SENP6 catalytic domain, aminoluciferin luminescence. Sentrin-specific protease 6 (Homo sapiens), Q9GZR1. AID 2599, 2010. inhibition, % at 10 µM. 330,000 compounds, 1.8% hits;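 active = inhibition above about 50% at the single tested dose, limit read from the data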;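 also: plate controls were DMSO wells with enzyme for no effect and DMSO wells lacking enzyme for full effect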
SENP1 FRET inh = human SENP1 catalytic domain inhibitors, primary screen, biochemical, FRET, uHTS | Sentrin-specific protease 1 (Homo sapiens), Q9P0U3 | recombinant SENP1 catalytic domain, CyPet-SUMO1-YPet FRET cleavage | inhibition, % at 10 µM | 360,000 compounds, 0.21% hits | AID 624204, 2012;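 active = inhibition at least 30% at 10 µM, raw YFP signal under a set limit, fluorescence ratio 0.5 to 1.5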;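 also: 0% = enzyme with DMSO and 100% = no enzyme wells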
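Material: hSENP1 catalytic domain, recombinant; medium: Tris pH 8 with BME, BSA, NP40 and catalase; compound: single concentration of 10 µM compound, 0.5% DMSO final; technique: FRET read of cyan and yellow fluorescence; timing: 50 min enzyme reaction, room temperature, light-protected; reagent: SFCypet-SUMO1-SFYpet substrate at 25 nM; control set: no-enzyme low, enzyme-DMSO high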
SENP8 block-2 = human SENP8 protease inhibitors, primary screen, biochemical, fluorescence, Nedd8 protein substrate, uHTS; Sentrin-specific protease 8 (Homo sapiens), Q96LD8; recombinant SENP8; inhibition, % at 20 µM; 360,000 compounds, 0.64% hits; AID 602440, 2012; in the data active = inhibition mostly above about 40%, no sharp cut-off; inactive = mostly below about 27%
* marks the source's active call; other numbers are inactive results; i = inactive; x = no result shown.

SMILES | SENP7 inh | SENP8 block-1 | SENP6 inh | SENP1 FRET inh | SENP8 block-2
O=C(NC(=S)Nc1ccc2c(c1)C(=O)c1ccccc1C2=O)c1ccc(F)cc1 | 64* | 52* | 78* | x | x
CN(C(=O)Cn1cc(C(F)(F)F)cc(Cl)c1=O)C1CCS(=O)(=O)C1 (stereo not drawn) | 12 | -7 | -5 | 1 | -4
O=C(CSc1nnc(NC(=O)c2ccc3c(c2)OCO3)s1)NCc1ccco1 | 65* | 0 | 3 | 1 | -84
O=C(N/N=C/c1c[nH]c2ccc(Br)cc12)c1ccc2c(c1)OCO2 | 5 | 6 | -11 | 1 | -80
CC(C)c1ccc(NC(=O)c2cc(Br)ccc2Br)cc1 | -6 | -14 | -16 | 0 | -48
N#Cc1c(/N=C\c2ccc(O)c([N+](=O)[O-])c2)sc2c1CCCC2 | 3 | -3 | -4 | 1 | 9
COc1ccc(/C=C2/C(=O)N(c3ccccc3)N=C2C)cc1Br | 22 | -2 | -3 | 4 | 46*
Cc1cc(C(=O)COC(=O)c2ccccc2Br)c(C)n1CC1CCCO1 (stereo not drawn) | 94* | 93* | 95* | 3 | 9
O=C(NN1C(=O)/C(=C\c2ccc(O)c([N+](=O)[O-])c2)SC1=S)c1ccccc1Cl | 2 | -9 | -11 | 33* | 68*
CC1=C(C(=O)N(C)C)CC(CC(=O)NC(c2ccccc2)c2ccccc2)C(=O)N1CCCN1CCCC1=O (stereo not drawn) | x | x | x | 1 | 6
O=C(O)c1ccccc1NS(=O)(=O)c1ccc(N/N=C/c2ccc(O)c(O)c2)c([N+](=O)[O-])c1 | x | x | x | 1 | 53*
CCN1CCN(C(C(=O)NC2CCCCC2)c2cc3ccccc3o2)CC1 (stereo not drawn) | x | x | x | 2 | 18
O=C(Nc1ccc2nsnc2c1)N1CCCCCC1 | 13 | 4 | -15 | -9 | i
Nc1c(C(=O)N/N=C/c2ccccc2)cnn1-c1ccccc1 | 51* | 49 | 67* | 2 | 0
O=C(c1ccccc1)C1C(=O)c2ccccc2C1=O | 12 | 1 | 9 | 4 | 46*
N#Cc1c(N)nc(N)nc1Nc1ccc(Br)cc1 | 36 | 22 | 60* | 0 | 12
O=C(c1ccc2c3n(nc2c1)-c1ccc(Cl)cc1CO3)N1CCOCC1 | -9 | 4 | 12 | 0 | -23
CCCCC[n+]1ccn(C2=C([O-])c3ccccc3C(=O)/C2=N\S(=O)(=O)c2ccc(Br)cc2)c1 | 7 | 16 | 35 | 5 | 80*
O=C(C1CC(c2ccccc2O)=NO1)N1CCc2ccccc2C1 (stereo not drawn) | 5 | -6 | -14 | -1 | 4
COc1n[nH]c(C(=O)Nc2nc3ccccc3s2)c1[N+](=O)[O-] | 92* | 91* | 96* | 0 | 16
CCc1ccc(C(=O)COC(=O)c2cccs2)cc1 | 97* | 91* | 4 | 2 | 24
Cc1nc(C(F)(F)F)ccc1C(=O)N1CCC1(C)C(=O)NS(=O)(=O)c1ccc(C#N)cc1 (stereo not drawn) | x | x | x | -1 | 17
CCCCOCCCNC(=O)c1ccc2c(c1)OCO2 | 1 | 3 | -10 | -1 | -2
COc1ccccc1N=C(C)C1=C(O)CSC1=O | 9 | -6 | -10 | -18 | 28
Nc1nc(-c2ccccc2)c(N=Nc2ccccc2Cl)s1 | -5 | -7 | -11 | 9 | 66*
SMILES | SENP7 inh | SENP8 block-1 | SENP6 inh | SENP1 FRET inh | SENP8 block-2
Cc1noc(C)c1COc1ccc(C(=O)N2CCN(S(=O)(=O)c3cccc(F)c3)CC2)cc1 | -7 | -1 | -2 | 0 | 18
COC(=O)c1ccc2c(c1)SC1=C(CCCC1=O)N2 | 2 | -3 | -26 | 43* | -55
COc1ccc(NS(=O)(=O)c2cc([N+](=O)[O-])ccc2N/N=C\c2c(C)[nH]c3ccccc23)cc1 | 4 | 16 | -1 | 12 | 47*
Cn1c(SCC(=O)O)nnc1-c1ccc(NC(=O)c2ccc(Cl)c(Cl)c2)cc1 | -2 | -1 | -6 | 1 | 13
CN(C)c1ccc(C=c2c3cc([N+](=O)[O-])ccc3n3c2cc(-c2ccccc2)[n+]3C)cc1 | x | x | x | 9 | 51*
NC(=O)c1ccsc1NC(=O)c1cc(=O)c2ccccc2o1 | 65* | 26 | 41 | 3 | 6
CN(C)CCCNc1nc2cc(-c3cnn(Cc4ccccc4)c3)sc2c(=O)n1C | x | x | x | 0 | -169
CCN(CC)CCNc1ccc(C)c2sc3ccc(O)cc3c(=O)c12 | x | x | x | 39* | 30
CCOC(=O)Oc1ccc(C(=O)OCCCN(C)C)cc1OC | -7 | -8 | -20 | 4 | 18
O=C(NC1CCCN(Cc2ccc(Cl)cc2)C1)c1ccoc1 (stereo not drawn) | -6 | -4 | -11 | -2 | 13
Cc1ccc(CNc2ccc3c(c2)ncn3C(C)C)cc1 | -5 | -10 | 3 | 0 | -203
CN[C@@H](CO)C(=O)NC[C@H]1O[C@@H](n2cnc3c(=O)[nH]c(N)nc32)[C@H](O)[C@@H]1O | x | x | x | -1 | 18
Oc1[nH]c2ccccc2c1C=Nc1ccccc1 | 62* | 46 | 67* | -3 | 38
COC(=O)c1cc(=O)n(CCc2ccc(OC)c(OC)c2)c(=Nc2ccc(F)c(Cl)c2)s1 | 2 | -1 | -8 | 3 | 24
O=C(Nc1nc2ccccc2c2nc3ccccc3n12)c1ccc(F)cc1 | -1 | 3 | -5 | x | x
CC1=NN(c2ccccc2)C(=O)/C1=C/c1ccc(Cl)cc1 | 50 | 27 | 41 | 1 | 41*
Cc1ccc2[nH]c(=O)c(CN(CC3CCCO3)S(=O)(=O)c3c(C)ccc4nsnc34)cc2c1 (stereo not drawn) | 4 | 5 | 2 | 1 | 11
O=C(C[n+]1ccccc1)N/N=C/c1ccc(Br)cc1 | -7 | -5 | -4 | 2 | 12
Cc1ccc(C)c(N/C=C(\C#N)c2nc3ccccc3o2)c1 | -5 | -5 | 2 | -8 | 4
O=C1C(=O)c2c(ccc3ccccc23)-c2ccccc21 | x | x | x | -2 | 99*
CCOc1cc(N2CCOCC2)c(OCC)cc1NC(=O)CSc1cccc[n+]1[O-] | -12 | -12 | -7 | -1 | 47*
CC[C@]1(C(=O)OC)[C@H]2C(=O)N(Cc3ccccc3)C(=O)[C@H]2[C@H]2CN(C)C(=NCc3ccccc3)N21 | -2 | x | x | -2 | -2
COc1ccc(NC(=O)Nc2cccc(OC)c2)cc1 | -9 | 29 | 35 | 2 | 6
O=C(Cn1cc(SCc2ccccc2Cl)c2ccccc21)N1CCOCC1 | 40 | 43 | 75* | 0 | 11
COc1ccc(C)cc1Nc1n[n+](-c2ccccc2)c(-c2ccc(N(C)C)cc2)s1 | 17 | -17 | -24 | 41* | -152
O=C1/C(=N\S(=O)(=O)c2cccs2)C([n+]2cccc(Cc3ccccc3)c2)=C([O-])c2ccccc21 | 30 | 31 | 49 | 16 | 77*

Compound activity as filed in PubChem.
